Measured values from ChEMBL document CHEMBL5653617, “Inhibition of BRD4 attenuates tumor cell self-renewal and suppresses stem cell signaling in MYC driven medulloblastoma” (Oncotarget, 2014).
The source made the active and inactive calls.

Assays:
[1] = target: Bromodomain-containing protein 4 (Homo sapiens) (UniProt O60885); details: D425 Med, dose 300.0 nM
Daoy [2] = test: Suppression of human Daoy cells self-renewal cultured in serum free condition assessed as reduction in formation of new neurosphere at 300 nM; format: functional, cell-based
Outline: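 Cells grown as neurospheres in serum-free medium for 48 h, dissociated, and seeded in a limiting dilution from 1000 to 1 cell/well, with 300 nM drug or DMSO. After 7 days in serum-free culture, neurospheres per well counted and plotted against cells seeded.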

Daoy [3] = test: Downregulation of BARD1 gene expression in human Daoy cells at 300 nM by GSEA method; format: functional, cell-based
Outline: (§1)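 Daoy cells treated with DMSO or 300 nM drug. RNA extracted and hybridized to Affymetrix HG-ST2.0 arrays. Analysis in R/Bioconductor with gene set enrichment analysis. Regulated transcripts defined as p < 0.05, FDR < 0.05, fold change < 0.67 (down) or > 1.5 (up).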

D458 Med [4] = test: Inhibition of colony formation in human D458 Med cells at 100 to 300 nM incubated for 8 to 11 days by NBT staining based methyl cellulose colony growth assay; format: functional, cell-based; details: dose 100-300 nM, time 8-11 day
Outline: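 500 cells/well suspended in DMEM with methyl cellulose (1.3% final) containing 150 or 300 nM drug or DMSO, plated in triplicate. Colonies formed over 8–11 days, then stained with NBT (1 mg/ml) for 24 h at 37 °C. Colonies of ≥50 cells counted.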

[5] = target: Bromodomain-containing protein 4 (Homo sapiens) (UniProt O60885); details: D283 Med, dose 300.0 nM
[6] = target: Bromodomain-containing protein 4 (Homo sapiens) (UniProt O60885); details: D425 Med, dose 300.0 nM; remark: listed apart in the source
D458 Med [7] = test: Induction of cell cycle arrest in human D458 Med cells assessed as S phase cells at 300 nM incubated for 48 hrs by flow cytometry analysis (reference value: 43.54 +/- 3.48%); format: functional
D425 Med = test: Induction of cell cycle arrest in human D425 Med cells assessed as G2/M phase cells at 300 nM incubated for 48 hrs by flow cytometry analysis (reference value: 37 +/- 0.47%); format: functional
[8] = target: Bromodomain-containing protein 4 (Homo sapiens) (UniProt O60885); details: D458 Med, dose 300.0 nM
[9] = target: Bromodomain-containing protein 4 (Homo sapiens) (UniProt O60885); details: D425 Med, dose 300.0 nM; remark: listed apart in the source
Daoy [10] = test: Induction of senescence in human Daoy cells assessed as increase in p27 protein expression at 300 nM by immunoblot analysis; format: functional, cell-based
Outline: (§2)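 Protein lysates prepared in RIPA buffer with protease inhibitors. Standard western blot with HRP-conjugated secondary antibodies and chemiluminescent detection.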

[11] = target: Bromodomain-containing protein 4 (Homo sapiens) (UniProt O60885); details: D458 Med, dose 300.0 nM; remark: listed apart in the source
[12] = target: Bromodomain-containing protein 4 (Homo sapiens) (UniProt O60885); details: D425 Med, dose 300.0 nM; remark: listed apart in the source
Daoy [13] = test: In vivo inhibition of BRD4 in athymic nude mouse xenografted with human Daoy cells assessed as reduction in SOX2 mRNA expression in tumor at 50 mg/kg, ip measured after 5 days by RT-qPCR analysis; format: functional, organism-based; details: time 5.0 day
Outline: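 Xenograft tumors from mice dosed 50 mg/kg i.p. or DMSO vehicle, n = 3 each. SOX2 mRNA measured by TaqMan qPCR with ΔΔCt quantitation, in triplicate.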

Daoy [14] = test: Downregulation of MYBL2 gene expression in human Daoy cells at 300 nM by GSEA method; format: functional, cell-based
Outline: as §1

Daoy [15] = test: Induction of senescence in human Daoy cells assessed as decrease in phosphorylated RB protein expression at 300 nM by immunoblot analysis; format: functional, cell-based
Outline: as §2

[16] = target: Bromodomain-containing protein 4 (Homo sapiens) (UniProt O60885); details: UW228, dose 300.0 nM

In the case of `Cc1sc2c(c1C)C(c1ccc(Cl)cc1)=N[C@@H](CC(=O)OC(C)(C)C)c1nnc(C)n1-2`, the inhibition [1] is reported as “Active”, the Activity (Daoy [2]) is reported as “Active” and the Activity (Daoy [3]) is reported as “Active”. The inhibition (D458 Med [4]) was “Active”, the inhibition [5] was “Active” and the inhibition [6] was “Active”. The Activity (D458 Med [7]) was 26.58%, the Activity (D425 Med) was 31% and the inhibition [8] was “Active”. For the same molecule, the inhibition [9] was “Active”, the Activity (Daoy [10]) was “Active” and the inhibition [11] was “Active”. The inhibition [12] was “Active”, the inhibition (Daoy [13]) was “Active” and the Activity (Daoy [14]) was “Active”. For the same molecule, the Activity (Daoy [15]) was “Active” and the inhibition [16] was “Active”.
